Measurements as given in ChEMBL document CHEMBL1131255, “Benzylimidazolines as h5-HT1B/1D serotonin receptor ligands: a structure-affinity investigation” (J Med Chem, 1998).

What was measured:
[1] = target: T1, 5-hydroxytryptamine receptor 1B (Homo sapiens, UniProt P28222); assay: Binding affinity towards human 5-hydroxytryptamine 1B receptor using [3H]5-HT trifluoroacetate as radioligand
In short: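 Membrane homogenate (0.1 mg protein/well) incubated in triplicate with [3H]-5-HT (2.5 nM final) in 50 mM Tris, 10 mM MgSO4, 0.5 mM EDTA, 10 µM pargyline, 0.1% ascorbic acid, pH 7.4. Incubation 60 min at room temperature. Nonspecific binding defined with 20 µM 5-HT. Filtration over GF/B, scintillation counting.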

[2] = target: T2, 5-hydroxytryptamine receptor 1D (Homo sapiens, UniProt P28221); assay: Binding affinity towards human 5-hydroxytryptamine 1D receptor using [3H]5-HT trifluoroacetate as radioligand
T2 sequence (P28221 whole entry): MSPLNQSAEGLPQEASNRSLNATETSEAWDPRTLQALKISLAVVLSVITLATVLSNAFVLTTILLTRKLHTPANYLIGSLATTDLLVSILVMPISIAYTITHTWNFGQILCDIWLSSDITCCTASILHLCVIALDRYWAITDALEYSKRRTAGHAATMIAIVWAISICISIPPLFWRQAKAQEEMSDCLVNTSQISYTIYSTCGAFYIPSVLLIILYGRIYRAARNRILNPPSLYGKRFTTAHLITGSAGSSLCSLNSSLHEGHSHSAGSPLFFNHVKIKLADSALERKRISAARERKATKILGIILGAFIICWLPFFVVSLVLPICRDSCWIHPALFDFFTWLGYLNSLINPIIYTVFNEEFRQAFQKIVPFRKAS

[3] = target: Serotonin 1 receptors; 5-HT1B & 5-HT1D (Homo sapiens) (UniProt P28222+P28221); assay: Binding Selectivity was determined [Selectivity = Ki against h5-HT1B receptor / Ki against h5-HT1D receptor]; assay type: protein assay
[4] = target: T1, 5-hydroxytryptamine receptor 1B; assay: Adenyl cyclase activity was expressed as percent forskolin response against 5-hydroxytryptamine 1B receptor at concentration 1 uM; assay type: functional
In short: (§1)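 Agonist test in CHO Pro 5 cells stably transfected with human h5-HT1B or h5-HT1D receptors. Compound added to culture medium with 10 µM forskolin and 0.5 mM IBMX, 30 min at 37 °C. Stopped with cold ethanolic 5 mM EDTA (2:1 v/v) to extract cAMP. cAMP measured by enzyme immunoassay; mean ± SEM from three or more experiments.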

[5] = target: T1, 5-hydroxytryptamine receptor 1B; assay: Adenyl cyclase activity was expressed as percent forskolin response against 5-hydroxytryptamine 1B receptor at concentration 10 uM; assay type: functional; in short: as §1
[6] = target: T2, 5-hydroxytryptamine receptor 1D; assay: Adenyl cyclase activity was expressed as percent forskolin response against 5-hydroxytryptamine 1D receptor at concentration 1 uM; assay type: functional; in short: as §1
[7] = target: T2, 5-hydroxytryptamine receptor 1D; assay: Adenyl cyclase activity was expressed as percent forskolin response against 5-hydroxytryptamine 1D receptor at concentration 10 uM; assay type: functional; in short: as §1
[8] = Tested for 5-hydroxytryptamine 1D like receptor-mediated vascular effect in rabbit saphenous vein (RSV)
[9] = target: T3, Adrenergic receptor alpha-2 (Homo sapiens, UniProt P08913+P18825+P18089); assay: Binding affinity towards Alpha-2 adrenergic receptor; assay type: protein assay
T3 sequence (P08913 whole entry): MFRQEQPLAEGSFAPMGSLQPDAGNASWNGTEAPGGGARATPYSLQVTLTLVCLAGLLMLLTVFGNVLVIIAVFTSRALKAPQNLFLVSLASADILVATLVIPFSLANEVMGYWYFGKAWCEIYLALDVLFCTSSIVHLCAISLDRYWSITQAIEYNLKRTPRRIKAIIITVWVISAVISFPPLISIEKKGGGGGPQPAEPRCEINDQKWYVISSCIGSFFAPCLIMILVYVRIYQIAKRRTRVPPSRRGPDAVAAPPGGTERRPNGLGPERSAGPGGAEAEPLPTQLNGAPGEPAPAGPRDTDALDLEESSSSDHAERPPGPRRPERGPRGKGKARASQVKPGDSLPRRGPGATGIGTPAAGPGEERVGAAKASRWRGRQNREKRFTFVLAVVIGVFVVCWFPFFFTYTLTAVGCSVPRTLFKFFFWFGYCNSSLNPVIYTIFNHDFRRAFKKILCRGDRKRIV
T3 sequence (P18825 whole entry): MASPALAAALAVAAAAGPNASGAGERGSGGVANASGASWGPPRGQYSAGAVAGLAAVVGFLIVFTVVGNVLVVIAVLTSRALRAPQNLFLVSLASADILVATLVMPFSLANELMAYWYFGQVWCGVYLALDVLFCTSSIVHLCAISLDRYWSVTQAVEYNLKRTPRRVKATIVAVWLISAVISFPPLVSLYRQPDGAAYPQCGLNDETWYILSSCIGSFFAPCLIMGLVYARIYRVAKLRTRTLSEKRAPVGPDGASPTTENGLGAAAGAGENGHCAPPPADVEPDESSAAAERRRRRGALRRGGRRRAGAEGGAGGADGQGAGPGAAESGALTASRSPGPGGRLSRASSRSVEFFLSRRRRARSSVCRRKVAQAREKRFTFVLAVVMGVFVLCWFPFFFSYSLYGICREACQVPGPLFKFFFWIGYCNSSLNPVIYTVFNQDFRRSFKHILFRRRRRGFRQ
T3 sequence (P18089 whole entry): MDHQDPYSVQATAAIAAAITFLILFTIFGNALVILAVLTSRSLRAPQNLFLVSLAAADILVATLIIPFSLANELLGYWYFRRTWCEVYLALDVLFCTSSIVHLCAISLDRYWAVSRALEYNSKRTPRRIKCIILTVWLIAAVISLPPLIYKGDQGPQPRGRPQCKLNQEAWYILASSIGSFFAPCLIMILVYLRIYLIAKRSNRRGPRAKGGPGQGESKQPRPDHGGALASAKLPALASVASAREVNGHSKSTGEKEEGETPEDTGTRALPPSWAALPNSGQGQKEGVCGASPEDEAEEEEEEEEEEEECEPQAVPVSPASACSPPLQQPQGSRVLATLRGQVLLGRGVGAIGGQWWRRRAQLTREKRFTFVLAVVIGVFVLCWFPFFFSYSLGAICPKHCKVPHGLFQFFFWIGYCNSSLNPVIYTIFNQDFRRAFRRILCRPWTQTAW

[10] = target: Adrenergic receptor alpha; assay: Binding affinity towards Alpha-1 adrenergic receptor; assay type: protein assay, Canis lupus familiaris

T1 sequence (P28222 whole entry): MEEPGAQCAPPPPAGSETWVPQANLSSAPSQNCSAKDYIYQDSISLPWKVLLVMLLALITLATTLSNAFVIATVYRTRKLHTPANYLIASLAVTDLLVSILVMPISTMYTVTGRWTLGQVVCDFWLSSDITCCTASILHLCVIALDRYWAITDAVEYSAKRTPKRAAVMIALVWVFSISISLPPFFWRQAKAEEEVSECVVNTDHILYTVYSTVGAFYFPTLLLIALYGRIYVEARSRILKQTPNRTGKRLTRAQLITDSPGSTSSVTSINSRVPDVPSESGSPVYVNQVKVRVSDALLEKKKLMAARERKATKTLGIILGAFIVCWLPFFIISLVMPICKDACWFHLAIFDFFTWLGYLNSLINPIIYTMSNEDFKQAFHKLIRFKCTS

| SMILES | Ki [1] | Ki [2] | Selectivity [3] | other results |
| --- | --- | --- | --- | --- |
| c1ccc(CC2=NCCN2)cc1 [TOLAZOLINE] | > 10000 nM | > 10000 nM |  |  |
| Oc1cccc(CC2=NCCN2)c1 | 3740 nM | > 10000 nM | < 1 |  |
| Cc1cccc(C)c1CC1=NCCN1 | > 10000 nM | 2210 nM | > 4 |  |
| Cc1ccc(CC2=NCCN2)c(C)c1O | 2000 nM | 1900 nM | 1 |  |
| CCCCc1ccc(CC2=NCCN2)cc1 | > 10000 nM | 2520 nM | > 4 |  |
| Cc1cc(C)c(CC2=NCCN2)c(C)c1 |  | 72 nM | 48 | Response [4]: 49%; Response [5]: 52%; Response [6]: 23%; Response [7]: 49%; EC50 [8]: 150 nM |
| CN1CCN=C1Cc1ccccc1 | > 10000 nM |  |  |  |
| CCCc1ccc(CC2=NCCN2)cc1 | > 10000 nM | 2380 nM | > 4 |  |
| Cc1ccc(CC2=NCCN2)c(C)c1OCc1ccccc1 | 3860 nM | 1100 nM | 4 |  |
| Cc1cc(C(C)(C)C)cc(C)c1CC1=NCCN1C | > 5000 nM |  |  |  |
| CCc1ccc(CC2=NCCN2)cc1 | > 10000 nM | > 10000 nM |  |  |
| Cc1cc(C(C)(C)C)cc(C)c1CCN | > 10000 nM | 1360 nM |  |  |
| Brc1ccc(CC2=NCCN2)cc1 | > 10000 nM | 4390 nM | > 2 |  |
| CNCCc1c(C)cc(C(C)(C)C)cc1C | > 10000 nM | > 5000 nM |  |  |
| Cc1ccc(O)c(C)c1CC1=NCCN1 | 5790 nM | 1040 nM | 6 |  |
| Nc1ccc(CC2=NCCN2)cc1 | > 10000 nM | > 10000 nM |  |  |
| Cc1cc(C(C)(C)C)cc(C)c1CC1=NCCN1 [XYLOMETAZOLINE] | 14 nM |  |  | Response [4]: 51%; Response [5]: 64%; Response [6]: 38%; Response [7]: 41%; Ki [9]: > 500 nM; Ki [10]: 91 nM |
| Cc1cc(C(C)(C)C)c(O)c(C)c1CC1=NCCN1 [OXYMETAZOLINE] | 0.3 nM |  |  | Response [4]: 57%; Response [5]: 40%; Response [6]: 40%; Response [7]: 35% |
| Cc1cc(C(C)C)cc(C)c1CC1=NCCN1 |  | 1.1 nM | 34 | Response [4]: 53%; Response [5]: 56%; Response [6]: 34%; Response [7]: 34%; Ki [9]: > 500 nM; Ki [10]: 65 nM; EC50 [8]: 138 nM |
| CC(C)c1ccc(CC2=NCCN2)cc1 |  |  | 8 |  |
| Cc1cc(Br)cc(C)c1CC1=NCCN1 |  |  | 21 |  |
| Cc1cc(C(C)(C)C)ccc1CC1=NCCN1 |  |  | 105 | Response [4]: 63%; Response [5]: 58%; Response [6]: 51%; Response [7]: 50%; Ki [9]: > 500 nM; Ki [10]: 154 nM; EC50 [8]: 1670 nM |
| O=[N+]([O-])c1ccc(CC2=NCCN2)cc1 | > 10000 nM | > 10000 nM |  |  |
| COc1cccc(CC2=NCCN2)c1 | 1630 nM |  |  |  |
| CC(C)(C)c1ccc(CC2=NCCN2)cc1 | 6830 nM |  | 65 | Response [4]: 99%; Response [5]: 86%; Response [6]: 69%; Response [7]: 65%; Ki [9]: 1120 nM; Ki [10]: 2625 nM; EC50 [8]: > 10000 nM |
| c1ccc(-c2ccc(CC3=NCCN3)cc2)cc1 | > 10000 nM | > 10000 nM |  |  |
